In PMC7114156 (Antiviral Research, 2009):
Read-outs that look alike come from different tables or passages of the source. Marks after values point to notes of the source that are not given here.

What was measured:
[1] = tested on: MT4 cells; assay: Growth of MT4 cell line; type: cell-based, human; details: for EC50: K ∼ EC50
[2] = tested on: immortalized cell lines; assay: Growth of immortalized cell lines; type: cell-based
[3] = tested on: W12 cells; assay: mRNA measurement by RT-qPCR in W12 cells; type: cell-based, human; details: W12 cells
Summary of the method: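 RNA was taken 0, 24 and 48 h after adding test compound; W12 cells were grown in 75 cm² flasks and washed in chilled PBS. 546 Pathway Set genes were run in quadruplicate by RT-qPCR: 10 μl reactions, primers 900 nM, probes 100 nM final. Ct was normalised to GAPDH, with dCt = Ct(control) − Ct(treated) and a two-sided t-test. Fold change was F = 2^dCt where p ≤ 0.05.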

[4] = 10 nM, 24 h, not significantly different from 1

SMILES: O=C(N[C@@H]1CCCc2c1[nH]c1ccc(Cl)cc21)c1ccccn1 [GSK983, N-[(1R)-6-Chloro-2,3,4,9-tetrahydro-1H-carbazol-1-yl]-2-pyridinecarboxamide]
- EC50 ([1]; Homo sapiens, MT4, 72 h, read-out: K, cell line growth, MT4 (HTLV1), CTG, 72 h): 8 nM
- Selectivity index ([1]; MT4 (HTLV1) vs activated CD4 T cell): 7600 ± 1000
- EC50 ([1]; read-out: K, cell line growth, MT4 (HTLV1), CTG, 72 h): 7.5 ± 0.6 nM
- Selectivity index ([2]; EBV and HTLV-1 viral-immortalized cell lines vs related primary cells): approximately 1000
- Time after addition of the compound until reduction in growth rate ([2]; W12, U937 and IM9 growth curves): approximately 24 h
- Concentrations at which apoptosis or cytostasis is induced ([2]; depending on the cell line): over 20 nM
- EC50 ([2]; read-out: EC50 values, growth of cell lines immortalized by HTLV-1, EBV, HPV, SV40 and Ad-5): 10 to 40 nM
- Expression of IFI6, IFI44 and IRF9 [3]: strongly induced
- Fold increase due to GSK983, CPT1B mRNA ([3]; 10 nM, 24 h): 2.2 fold
- Fold increase due to GSK983, IFI16 mRNA ([3]; 10 nM, 24 h): 5.2 fold
- Fold increase due to GSK983, IFI44 mRNA ([3]; 10 nM, 24 h): 2.9 fold
- Fold increase due to GSK983, IFIT1 mRNA ([3]; 10 nM, 24 h): 2.6 fold
- Fold increase due to GSK983, ISG15 mRNA ([3]; 10 nM, 24 h): 2.5 fold
- Fold increase due to GSK983, OAS2 mRNA ([3]; 10 nM, 24 h): 2.1 fold
- Fold increase due to GSK983, OASL mRNA ([3]; 10 nM, 24 h): 1.8 fold
- Fold increase due to GSK983, TNFSF10 mRNA ([3]; 10 nM, 24 h): 3.7 fold
- Fold increase due to GSK983, CCL5 mRNA [3, 4]: 7.9 ^b fold
- Fold increase due to GSK983, COL10A1 mRNA [3, 4]: 0.8 ^b fold
- Fold increase due to GSK983, CSF2 mRNA [3, 4]: 1.5 ^b fold
- Fold increase due to GSK983, DCN mRNA [3, 4]: 1.5 ^b fold
- Fold increase due to GSK983, DMPK mRNA [3, 4]: 0.9 ^b fold
- Fold increase due to GSK983, ERN2 mRNA [3, 4]: 0.7 ^b fold
- Fold increase due to GSK983, FMOD mRNA [3, 4]: 1.0 ^b fold
- Fold increase due to GSK983, IFI6 mRNA [3, 4]: 1.1 ^b fold
- Fold increase due to GSK983, IL6 mRNA [3, 4]: 2.5 ^b fold
- Fold increase due to GSK983, IL8 mRNA [3, 4]: 1.8 ^b fold
- Fold increase due to GSK983, IRF9 mRNA [3, 4]: 1.0 ^b fold
- Fold increase due to GSK983, LIFR mRNA [3, 4]: 2.1 ^b fold
- Fold increase due to GSK983, LRP1 mRNA [3, 4]: 1.2 ^b fold
- Fold increase due to GSK983, NR1H3 mRNA [3, 4]: 0.6 ^b fold
- Fold increase due to GSK983, OAS1 mRNA [3, 4]: 1.1 ^b fold
- Fold increase due to GSK983, SNAP25 mRNA [3, 4]: 1.2 ^b fold
- Fold increase due to GSK983, TLR5 mRNA [3, 4]: 1.9 ^b fold
- Fold increase due to GSK983, CCL5 mRNA ([3]; 10 nM, 48 h): 41.5 fold
- Fold increase due to GSK983, CEL mRNA ([3]; 10 nM, 48 h): 14.1 fold
- Fold increase due to GSK983, COL10A1 mRNA ([3]; 10 nM, 48 h): 2.0 fold
- Fold increase due to GSK983, CPT1B mRNA ([3]; 10 nM, 48 h): 2.2 fold
- Fold increase due to GSK983, CSF2 mRNA ([3]; 10 nM, 48 h): 1.7 fold
- Fold increase due to GSK983, DCN mRNA ([3]; 10 nM, 48 h): 2.1 fold
- Fold increase due to GSK983, DMPK mRNA ([3]; 10 nM, 48 h): 2.1 fold
- Fold increase due to GSK983, ERN2 mRNA ([3]; 10 nM, 48 h): 2.6 fold
- Fold increase due to GSK983, FMOD mRNA ([3]; 10 nM, 48 h): 1.5 fold
- Fold increase due to GSK983, IFI6 mRNA ([3]; 10 nM, 48 h): 2.2 fold
- Fold increase due to GSK983, IFI16 mRNA ([3]; 10 nM, 48 h): 1.6 fold
- Fold increase due to GSK983, IFI44 mRNA ([3]; 10 nM, 48 h): 2.7 fold
- Fold increase due to GSK983, IFIT1 mRNA ([3]; 10 nM, 48 h): 2.0 fold
- Fold increase due to GSK983, IL6 mRNA ([3]; 10 nM, 48 h): 1.8 fold
- Fold increase due to GSK983, IL8 mRNA ([3]; 10 nM, 48 h): 1.4 fold
- Fold increase due to GSK983, IRF3 mRNA ([3]; 10 nM, 48 h): 1.3 fold
- Fold increase due to GSK983, ISG15 mRNA ([3]; 10 nM, 48 h): 3.0 fold
- Fold increase due to GSK983, LIFR mRNA ([3]; 10 nM, 48 h): 1.5 fold
- Fold increase due to GSK983, LRP1 mRNA ([3]; 10 nM, 48 h): 3.5 fold
- Fold increase due to GSK983, NR1H3 mRNA ([3]; 10 nM, 48 h): 1.8 fold
- Fold increase due to GSK983, OAS1 mRNA ([3]; 10 nM, 48 h): 1.7 fold
- Fold increase due to GSK983, OAS2 mRNA ([3]; 10 nM, 48 h): 1.8 fold
- Fold increase due to GSK983, OASL mRNA ([3]; 10 nM, 48 h): 2.2 fold
- Fold increase due to GSK983, SNAP25 mRNA ([3]; 10 nM, 48 h): 3.7 fold
- Fold increase due to GSK983, TLR5 mRNA ([3]; 10 nM, 48 h): 1.7 fold
- Fold increase due to GSK983, TNFSF10 mRNA ([3]; 10 nM, 48 h): 1.8 fold
- Fold increase due to GSK983, CCL5 mRNA ([3]; 100 nM, 24 h): 3.1 fold
- Fold increase due to GSK983, CEL mRNA ([3]; 100 nM, 24 h): 3.0 fold
- Fold increase due to GSK983, COL10A1 mRNA ([3]; 100 nM, 24 h): 3.6 fold
